ASAP1 inh: inhibitors of human ASAP1 ArfGAP activity. Q9ULH1. ASAP1-stimulated ARF1 GTP hydrolysis, GDP FP detection. inhibition, % at 16.5 µM. 360,000 tested, 0.19% active. AID 624377; in the data active = inhibition above about 25%
Calb FLC: C. albicans growth modulation with fluconazole | C. albicans CaCi-2 + fluconazole, Alamar Blue growth, 48 h | growth inhibition, % (test concentration not listed) | 300,000 tested, 0.57% active | AID 1979;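 active = growth inhibition above about 58% in most replicates, limit read from the data, passing the limit was not always enough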;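 also: all wells also contain fluconazole at 8 µg/ml as a sub-toxic cotreatment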
VIM-2 inh: inhibitors of Pseudomonas aeruginosa VIM-2 metallo-beta-lactamase | purified VIM-2, nitrocefin hydrolysis, epi-absorbance fluorescence | inhibition, % at 5.6 µM | 290,000 tested, 0.89% active | AID 1527;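 active = inhibition above the mean of all tested compounds plus 3 SD, cutoff set per screening run, cut at about 7.5% in these data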;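 also: red hydrolysis product quenches plate fluorescence so inhibitors raise well fluorescence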
ARFGAP1 inh: inhibits rat ARF GTPase activating protein 1. 360,000 tested, 0.26% active. Q62848. Arfgap1-stimulated ARF1 GTP hydrolysis, GDP FP detection. inhibition, % at 16.5 µM;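 active = inhibition above a per-plate limit, mean inhibition of low control wells plus 3 SD, cut at about 25% in these data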
Target sequence (Q62848 1-136 limits assumed): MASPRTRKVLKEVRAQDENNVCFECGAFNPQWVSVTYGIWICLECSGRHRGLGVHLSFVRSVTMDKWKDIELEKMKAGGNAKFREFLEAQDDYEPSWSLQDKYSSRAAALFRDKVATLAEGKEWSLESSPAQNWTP
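material = rat Arfgap1 catalytic domain, aa 1-136 | also added = human ARF1(Δ1-17)-GTP substrate | compound dosing = one concentration, 16.5 µM, DMSO 1.26% | times = GTP hydrolysis reaction 2 h at 25 °C | measured by = FP, GDP Alexa 633 tracer displaced from anti-GDP antibody, 620/688 nm | evaluation = percent inhibition of Arfgap1-stimulated GTP hydrolysis | replication = single well per compound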
PHOSPHO1 block: inhibitors of human PHOSPHO1 phosphatase; Q8TCT1; recombinant PHOSPHO1, absorbance phosphatase assay; inhibition, % at 13.3 µM; 290,000 tested, 1.1% active; in the data active = inhibition above about 60%
Target sequence (Q8TCT1 whole entry, looked up): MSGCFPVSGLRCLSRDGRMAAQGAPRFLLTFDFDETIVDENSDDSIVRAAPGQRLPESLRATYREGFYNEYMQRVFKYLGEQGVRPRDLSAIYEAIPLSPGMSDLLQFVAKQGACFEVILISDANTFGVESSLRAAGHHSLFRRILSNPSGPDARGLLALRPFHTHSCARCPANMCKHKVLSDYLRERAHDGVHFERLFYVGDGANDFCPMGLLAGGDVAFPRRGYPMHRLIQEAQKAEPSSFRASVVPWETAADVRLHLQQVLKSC
IMP-1 inh: blocks Pseudomonas aeruginosa IMP-1 metallo-beta-lactamase; 290,000 tested, 0.45% active; purified IMP-1, nitrocefin hydrolysis, epi-absorbance fluorescence; inhibition, % at 5.6 µM; AID 1556;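 active = inhibition above the mean plus 3 SD of all compounds in the same screening run, cut at about 4.5% in these data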
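System: Purified IMP-1 | Read-out basis: Percent enzyme inhibition | Controls: IMP-1 with DMSO as 0%, enzyme-free DMSO as 100% | Replicates: One well per compound | Doses: 5.6 µM nominal single concentration | Detection: Epi-absorbance fluorescence, 480 nm excitation, 530 nm emission | Incubation: 25 °C, 15 min preincubation, 25 min reaction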
Numbers stand for hits. This is a sample that favours compounds with a hit; in the whole collection about 2.6% have one here.

`CCc1nc2c(OCC(=O)N3CCOCC3)cccn2c1N(C)C(=O)COc1ccccc1` gave ASAP1 inh inactive and ARFGAP1 inh inactive.
`Cn1c(=O)oc2ccc(S(=O)(=O)Nc3ccc(Cl)cc3[N+](=O)[O-])cc21` gave ASAP1 inh inactive and ARFGAP1 inh inactive.
`Cc1cc(N2CCN(c3ccccn3)CC2)n2nc(C)nc2n1` gave ASAP1 inh inactive, Calb FLC inactive, VIM-2 inh 10, ARFGAP1 inh inactive and IMP-1 inh inactive.
Screening CCn1c(CSc2nc3ccccc3s2)n[nH]c1=S returned ASAP1 inh inactive, Calb FLC inactive, VIM-2 inh inactive, ARFGAP1 inh inactive, PHOSPHO1 block 95.8 and IMP-1 inh inactive.
`O=C(NNC(=S)Nc1ccccc1)c1cccc(Br)c1` gave ASAP1 inh inactive, Calb FLC inactive, VIM-2 inh inactive, ARFGAP1 inh inactive, PHOSPHO1 block 89 and IMP-1 inh inactive.
CCOC(=O)C1=C(CSc2nc3c(cc2C#N)CN(C)CC3)OC(N)=C(C#N)C1c1ccccc1 (stereo unspecified) was read as ASAP1 inh inactive, Calb FLC inactive, VIM-2 inh inactive, ARFGAP1 inh inactive, PHOSPHO1 block 98 and IMP-1 inh inactive.
For Cc1cc(Cl)cc2c(N=Nc3ccccc3C(=O)O)c(O)[nH]c12 the results were ASAP1 inh inactive, Calb FLC inactive, VIM-2 inh inactive, ARFGAP1 inh inactive, PHOSPHO1 block inactive and IMP-1 inh inactive.
CN(Cc1ccccc1)C1=CC(=[N+]2CCCC2)CC(C)(C)C1 was read as ASAP1 inh inactive, Calb FLC inactive, VIM-2 inh inactive, ARFGAP1 inh inactive, PHOSPHO1 block inactive and IMP-1 inh inactive.
Screening Cc1[nH]c2ccccc2c1Cc1n[nH]c(=S)n1C returned ASAP1 inh inactive, Calb FLC inactive, VIM-2 inh inactive, ARFGAP1 inh inactive, PHOSPHO1 block inactive and IMP-1 inh inactive.
Screening COCCOC(=O)c1c(C)nc(SCC(=O)Nc2ccc(OC)cc2)c(C#N)c1-c1ccco1 returned ASAP1 inh inactive, Calb FLC inactive, VIM-2 inh inactive, ARFGAP1 inh inactive, PHOSPHO1 block inactive and IMP-1 inh inactive.
For CCOc1cc2[nH]c(=S)n(C(C)C)c(=O)c2cc1OCC the results were ASAP1 inh inactive, Calb FLC inactive, VIM-2 inh inactive, ARFGAP1 inh inactive, PHOSPHO1 block 71 and IMP-1 inh inactive.
O=S(=O)(Cc1ccc(Cl)cc1)N1CCN(Cc2ccccc2)CC1 was read as Calb FLC 125, VIM-2 inh inactive, PHOSPHO1 block inactive and IMP-1 inh inactive.
COc1ccc(-c2nn(C)c(=O)c3ccccc23)cc1CNC(=O)c1ccco1 was read as ASAP1 inh inactive, Calb FLC inactive, VIM-2 inh 8.9, ARFGAP1 inh inactive, PHOSPHO1 block inactive and IMP-1 inh inactive.
`CCC1=NN2C(=N)/C(=C/c3c(C)nn(-c4ccccc4)c3Cl)C(=O)N=C2S1` gave ASAP1 inh inactive, Calb FLC inactive, VIM-2 inh inactive, ARFGAP1 inh inactive, PHOSPHO1 block inactive and IMP-1 inh inactive.
COC(=O)C1=C(C)N(c2ccc(OC)cc2)C(C)=C(C(=O)OC)C1c1ccc(OC)cc1 was read as ASAP1 inh inactive, Calb FLC inactive, VIM-2 inh inactive, ARFGAP1 inh inactive, PHOSPHO1 block inactive and IMP-1 inh 38.0.
Cc1ccc(Cl)cc1NC(=O)CNC(=O)N1CC(=O)Nc2ccccc21 was read as ASAP1 inh inactive, Calb FLC inactive, VIM-2 inh inactive, ARFGAP1 inh inactive, PHOSPHO1 block 80 and IMP-1 inh inactive.
Screening CN(c1ccccc1)S(=O)(=O)c1cccc(C(=O)OCC(=O)NCc2ccccc2)c1 returned ASAP1 inh inactive and ARFGAP1 inh inactive.
Screening COc1ccc(Cl)cc1-c1cc(C(=O)Nc2ccccc2)[nH]n1 returned ASAP1 inh inactive and ARFGAP1 inh inactive.
COc1cc(OC)cc(C(=O)Nc2cccc3cccnc23)c1 was read as ASAP1 inh inactive, Calb FLC inactive, VIM-2 inh inactive, ARFGAP1 inh inactive, PHOSPHO1 block inactive and IMP-1 inh inactive.
`O=Cc1c(NCc2ccc(F)cc2)c2ccccc2[nH]c1=O` gave ASAP1 inh inactive, Calb FLC inactive, VIM-2 inh inactive, ARFGAP1 inh inactive and IMP-1 inh inactive.
